An excerpt weighted towards active compounds, which were near 1% of everything screened.
procasp3 activ: activates human procaspase-3 | P42574 | recombinant procaspase-3 D3A, Ac-DEVD-pNA absorbance 405 nm | activation, % at 8.5 µM | 0.11% of 330,000 active;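 active means activation above the mean of all tested compounds plus 3 SD, cut at about 21% in these data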
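Assay system: Autoprocessing-dead procaspase-3 D3A mutant enzyme; also added: Ac-DEVD-pNA; doses: one concentration, 8.5 µM nominal, 0.8% DMSO; times: 1 h compound preincubation, 2 h substrate hydrolysis at 25 °C; technique: 405 nm absorbance of p-nitroaniline, reads at 0 and 120 min; measure: % activation between DMSO and enzyme-spiked controls; repeats: single replicate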
LYPLA1 counter: counter-screen for PME1 inhibitors: inhibitors of human LYPLA1. O75608. 0.16% of 320,000 active. inhibition, % at 5.9 µM. AID 2174. recombinant LYPLA1, FP-Rh probe fluorescence polarization;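 active means inhibition above the mean of all tested compounds plus 3 SD, set per campaign, cut at about 14% in these data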;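 further: inhibitors block serine hydrolase probe labeling of LYPLA1 so polarization falls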
Target sequence (O75608 whole entry, looked up): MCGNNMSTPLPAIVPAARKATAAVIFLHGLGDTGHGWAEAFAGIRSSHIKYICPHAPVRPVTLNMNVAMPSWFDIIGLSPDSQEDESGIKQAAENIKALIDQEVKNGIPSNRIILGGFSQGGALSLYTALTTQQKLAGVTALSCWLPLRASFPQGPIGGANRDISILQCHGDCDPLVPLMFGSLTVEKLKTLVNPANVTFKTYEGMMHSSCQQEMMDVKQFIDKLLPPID
PREPL inhibitor: human PREPL enzyme inhibition. 0.68% of 320,000 active. recombinant PREPL, fluorescence polarization activity-based probe. inhibition, % at 5.96 µM
procasp7 counter: activates human procaspase-7, counter-screen for procaspase-3 activators | P55210 | recombinant procaspase-7, Ac-DEVD-pNA absorbance 405 nm; D23A/D198A/D206A triple mutant, cannot self-cleave; scale: DMSO 0, 5 µM enzyme 100 | activation, % at 8.5 µM | 0.093% of 330,000 active | AID 463210;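 active means percent activation above the screen-wide mean plus 3 SD, cut at about 25% in these data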
Target sequence (P55210 whole entry D23A/D198A/D206A): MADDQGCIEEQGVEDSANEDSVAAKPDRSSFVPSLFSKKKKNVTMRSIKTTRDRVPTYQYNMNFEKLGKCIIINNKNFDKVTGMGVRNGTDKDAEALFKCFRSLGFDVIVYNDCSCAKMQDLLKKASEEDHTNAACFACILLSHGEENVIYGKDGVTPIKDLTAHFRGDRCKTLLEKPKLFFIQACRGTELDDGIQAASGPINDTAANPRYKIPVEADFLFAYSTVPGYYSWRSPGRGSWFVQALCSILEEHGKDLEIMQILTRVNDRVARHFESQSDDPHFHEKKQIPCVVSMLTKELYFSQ
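signal = Epi-absorbance of released pNA at 405 nm, two timepoints | assay system = Uncleavable procaspase-7 mutant enzyme | reagent = Ac-DEVD-pNA substrate, 400 µM as added | times = 1 h enzyme–compound preincubation and 2 h substrate reaction, both 25 °C | benchmarks = low DMSO alone, high DMSO plus 5 µM PC-7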
LYPLA2 counter: LYPLA2 (human) inhibition in PME1 counter-screen; O95372; 0.38% of 320,000 active; recombinant LYPLA2, FP-Rh probe fluorescence polarization; inhibition, % at 5.9 µM;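 active means inhibition above the screen-wide mean plus 3 SD, limit set per campaign, cut at about 26% in these data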
PREPL confirm: confirmation of human PREPL enzyme inhibitors. shares compounds with PREPL inhibitor. inhibition, % at 5.96 µM. 67% of 2,000 active. recombinant PREPL, fluorescence polarization activity probe
Of the large screens only hits and unclear results are named; the others gave an inactive call (follow-up assays come after a bar, where shown). Unless noted, no stated cut-off is given here; in the data, active means inhibition above about 43%; inactive means the rest.

CCc1noc(C)c1C(=O)Nc1nc(-c2ccccc2)c(C(C)=O)s1	PREPL inhibitor 80.3 | PREPL confirm inactive
CCN1c2ccccc2N(C)C1(C)c1ccccc1 (stereo not given)	PREPL inhibitor 79 | PREPL confirm inactive
Cc1ccc(SCC(=O)Nc2ccc(N3CCOCC3)cc2)cc1C	PREPL inhibitor 44 | PREPL confirm inactive
CCCCCCCCCCn1c2c(c(=N)c3c1CCC3)CCC2	PREPL inhibitor 44.4 | PREPL confirm 43.6
CCOc1ccc(C(=O)NCC(=O)NCC(c2ccco2)N2CCCCC2)cc1OCC (stereo not given)	none
CC(=O)N1CCN(c2ccc(NCc3ccc(F)cc3)cc2)CC1	PREPL inhibitor 66.8 | PREPL confirm inactive
COc1cccc(-c2ccc3ncnc(NCc4cccs4)c3c2)c1	none
O=C(CNC(=O)c1cccs1)N/N=C/c1ccco1	none
C[N+](C)(C)c1ccc(/C=N/Nc2nc(Cl)c(C#N)c(Cl)c2Cl)cc1	PREPL inhibitor 55.9 | PREPL confirm inactive
COc1ccc(N2CCN(C(=O)c3cn(C)c(=O)c4c3c3ccccc3n4C)CC2)cc1	none
Cc1cc2ccccc2n1CCNCc1c(C(=O)N2CCOCC2)nc2ccccn12	none
COc1cc(/C=C2\SC(N3CCC(C)CC3)=NC2=O)ccc1O	PREPL inhibitor 44 | PREPL confirm inactive
COc1ccc(N2CCN(C(=O)c3cn(C4CCCC4)c(=O)c4c3c3ccccc3n4C)CC2)cc1	PREPL inhibitor 62.5 | PREPL confirm 61.2
c1csc(-c2nnsc2-c2nc3ccccc3[nH]2)c1	none
Cc1cccc(OC(C)C(=O)Nc2ccc(N3CCCCC3)cc2)c1 (stereo not given)	PREPL inhibitor 44 | PREPL confirm 44
Cc1cc(/C=C(/C#N)c2nc3ccccc3[nH]2)c(C)n1-c1cccc([N+](=O)[O-])c1	PREPL inhibitor 44 | PREPL confirm inactive
Cc1cc(NC(=O)CN2CCN(C/C=C/c3ccccc3)CC2)c([N+](=O)[O-])cc1C	none
COc1cccc(-c2ccc(SCC(=O)NC3CCCCC3)nn2)c1	PREPL inhibitor 44 | PREPL confirm inactive
Cc1cc(/C=C2\SC(=Nc3ccc(F)cc3)NC2=O)c(C)n1-c1ccc(S(N)(=O)=O)cc1	PREPL inhibitor 54.0 | PREPL confirm 53.0
COc1ccc(OCC(=O)Nc2ccc(N3CCN(C(=O)c4ccccc4C)CC3)cc2)cc1	none
O=C(C(=O)N1CCCc2ccccc21)c1cn(CC(=O)N2CCOCC2)c2ccccc12	none
CN(Cc1nc2ccccc2c(=O)[nH]1)C(=O)c1ccc(S(=O)(=O)N2CCCC2)cc1	none
CC(=O)N1CCN(c2ccc(NCc3cccc(C)c3)cc2)CC1	PREPL inhibitor 59.2 | PREPL confirm inactive
CCn1ncc(C(=O)Nc2ccc(F)cc2)c1C	none
COc1ccc(S(=O)(=O)Nc2cccc3ccc(O)cc23)cc1	none
Cc1ccc(NC(=O)c2ccc(-n3cccn3)c([N+](=O)[O-])c2)cc1	none
COc1ccc(Oc2c(C)oc3c(CN4CCOCC4)c(O)ccc3c2=O)cc1	none
COc1ccc(/C=C/c2nc3ccccc3n2Cc2ccccc2OC)cc1	PREPL inhibitor 49 | PREPL confirm 47
CC1CCN(CC(=O)Nc2sc3c(c2C#N)CCC3)CC1	none
CC(NC(=O)c1cccs1)c1nnc(SCc2ccc(Cl)cc2Cl)n1C (stereo not given)	PREPL inhibitor 43 | PREPL confirm inactive
COc1ccccc1OCC(=O)Nc1ccc(S(=O)(=O)N2CCN(C)CC2)cc1	none
COc1c(O)ccc(/C=C(\C#N)c2nc3ccccc3[nH]2)c1[N+](=O)[O-]	PREPL inhibitor 56 | PREPL confirm inactive
COc1ccc(-c2nnc(SCC(=O)N3CCCCC3)o2)cc1	none
CCn1c(C)nc2cc(C(=O)N/N=C/c3cccc(O)c3O)ccc21	PREPL inhibitor 45 | PREPL confirm inactive
COc1ccc(Cl)c(N2CCN(CCCNC(=O)Nc3ccc(C)cc3)CC2)c1	PREPL inhibitor 47 | PREPL confirm inactive
Cc1cccc(OCC(=O)Nc2ccc(N3CCN(C(=O)c4ccco4)CC3)cc2)c1	PREPL inhibitor 55 | PREPL confirm 50
COC(=O)c1cccc(N(C(=O)c2cnccn2)C(C(=O)NCc2ccccc2)c2ccco2)c1 (stereo not given)	none
Cc1c(C(=O)NN)nn(-c2ccc(Cl)cc2)c(=O)c1C#N	none
CN(C)CCCNc1cc(C(C)(C)C)nc2c(-c3ccccc3)cnn12	PREPL inhibitor 67 | PREPL confirm 61
COC(=O)C1=C(NC(=O)COc2ccc3ccccc3c2)CCS1	PREPL inhibitor 58.0 | PREPL confirm inactive
Cn1ccc2cc(-c3ccc4ncnc(NCc5cccs5)c4c3)ccc21	PREPL inhibitor 49.5 (no result: LYPLA1 counter, LYPLA2 counter) | PREPL confirm inactive
Cc1ccc(-n2nc(C(=O)NN)c(C)c(C#N)c2=O)cc1Cl	PREPL inhibitor 66 | PREPL confirm inactive
CCn1c(=O)c(C(=O)CN2CC(C)OC(C)C2)c(N)n(Cc2ccccc2)c1=O (stereo not given)	none
CC(=O)NCc1ccc(-c2nc3ccccc3s2)cc1	none
Cc1cc(=O)oc2cc(NC(=S)NCc3cccnc3)ccc12	none
Cc1cccc(N2CCN(C(=O)C3CCN(S(=O)(=O)c4cccnc4)CC3)CC2)c1C	none
COc1cccc(CN2CCN(c3cccc(C(F)(F)F)c3)CC2)c1OC	none
CCOC(=O)c1ccc2nc(NC(C)=O)sc2c1	none
Cc1cccnc1NC(=O)CCc1c[nH]c2ccccc12	PREPL inhibitor 46.1 | PREPL confirm inactive
C=C(C)C1CC=C(C)/C(=N/NC(=O)CNc2ccc(OCC)cc2)C1 (stereo not given)	PREPL inhibitor 46.2 | PREPL confirm inactive
O=C(Cc1ccc(Cl)cc1)Nc1ccc(N2CCN(C(=O)c3ccco3)CC2)cc1	PREPL inhibitor 47 | PREPL confirm 53
O=C(CSc1ccccc1F)Nc1ccc(N2CCOCC2)cc1	PREPL inhibitor 55 | PREPL confirm 52
CCOc1ccc(Nc2nc(NCC3CCCO3)c3ccccc3n2)cc1 (stereo not given)	PREPL inhibitor 59 | PREPL confirm 56
C=C1N(C)c2cc([N+](=O)[O-])c(N)cc2C1(C)C	PREPL inhibitor 85 | PREPL confirm 44
CCC(=O)N1CCN(c2ccc(NC(=O)COc3cccc(C)c3C)cc2)CC1	PREPL inhibitor 52.6 | PREPL confirm 55.6

High-throughput results from PubChem BioAssay.
